Here are results for ten compounds from ChEMBL document CHEMBL4325855 (Eur J Med Chem, 2019).

Series [1] concerns the target T1, Mitogen-activated protein kinase 8 (Homo sapiens, UniProt P45983). The experiment in a line: Binding affinity to human full-length JNK1 (M1 to Q384 residues) expressed in HEK293 cells at <40 uM after 1 hr by Kinomescan method. The format is cell-based. The essentials: (§1)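 Competition binding on a phage-display/cell-expressed kinase platform; each compound incubated with kinase 1 h at room temperature. Unbound kinase was captured on an immobilized affinity ligand and quantified by qPCR. […] N.A. means no inhibition below 40 µM.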

In series [2] the target is T2, Mitogen-activated protein kinase 9 (Homo sapiens, UniProt P45984). The series can be described thus: Binding affinity to human full-length JNK2 (M1 to Q382 residues) expressed in HEK293 cells at <40 uM after 1 hr by Kinomescan method. The format is cell-based. The essentials:
as §1
Target sequence in this assay (P45984 whole entry, looked up, the tested form may be a part): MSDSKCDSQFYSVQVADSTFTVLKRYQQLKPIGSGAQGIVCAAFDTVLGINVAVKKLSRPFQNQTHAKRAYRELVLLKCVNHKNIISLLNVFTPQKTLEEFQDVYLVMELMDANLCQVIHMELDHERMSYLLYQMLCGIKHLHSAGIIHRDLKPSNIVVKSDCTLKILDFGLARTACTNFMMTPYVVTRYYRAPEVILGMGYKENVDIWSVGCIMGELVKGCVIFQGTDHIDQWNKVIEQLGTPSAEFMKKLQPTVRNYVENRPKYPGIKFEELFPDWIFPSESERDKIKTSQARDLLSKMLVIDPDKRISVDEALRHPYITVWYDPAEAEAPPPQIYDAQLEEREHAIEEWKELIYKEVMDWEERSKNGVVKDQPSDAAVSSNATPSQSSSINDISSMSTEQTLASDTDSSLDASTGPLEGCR

Series [3] has as its target T3, Mitogen-activated protein kinase 10 (Homo sapiens, UniProt P53779). The experiment in a line: Binding affinity to human partial length JNK3 (V28 to Q422 residues) expressed in HEK293 cells at <40 uM after 1 hr by Kinomescan method. Type of series: cell-based. A digest of the protocol: as §1
The target of series [4] is T4, c-Jun N-terminal kinase, JNK (Homo sapiens, UniProt P45983+P53779+P45984). The experiment in a line: Inhibition of JNK in human THP1-Blue cells assessed as reduction in LPS-induced NFkappaB/AP1 activation at <40 uM preincubated for 30 mins followed by LPS-stimulation and measured after 24 hrs by quanti-blue staining based alkaline phosphatase reporter gene assay. Type of series: cell-based. The essentials: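 THP-1Blue monocytes carry a secreted alkaline phosphatase reporter under an NF-κB/AP-1-inducible promoter and were grown in RPMI 1640 with 10% FBS plus Zeocin and blasticidin selection. Cells, 2 × 10^5/well, were pretreated 30 min with compound or DMSO, then given 250 ng/ml LPS for 24 h. Supernatant phosphatase was read with QUANTI-Blue at 655 nm against LPS controls; IC50 calculated.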

Series [5] has as its target T4, c-Jun N-terminal kinase, JNK. The experiment in a line: Inhibition of JNK in human MONO-MAC-6 cells assessed as reduction in LPS-induced IL6 production at <40 uM preincubated for 30 mins followed by LPS-stimulation and measured after 24 hrs by ELISA. Type of series: cell-based. The essentials: (§2)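 MonoMac-6 cells, 2 × 10^5/well in medium with 3% endotoxin-free FBS, were pretreated 30 min with compound or DMSO, then stimulated with 250 ng/ml LPS for 24 h. IL-6 in the supernatant was measured by human IL-6 ELISA. IC50 came from percent inhibition vs log concentration (at least five points); triplicate samples, representative of three experiments.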

Series [6] in a line: Cytotoxicity against human THP1-Blue cells assessed as effect on cell viability up to 50 uM after 24 hrs by CellTiter-Glo luminescent cell viability assay. Type of series: cell-based. A digest of the protocol: (§3)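 Viability of MonoMac-6 and THP-1Blue cells was tested with compound up to 50 µM for 24 h at 37 °C, 5% CO2. After 30 min equilibration to room temperature, CellTiter-Glo reagent was added and luminescence read. IC50 was derived from percent inhibition vs log concentration, at least five points.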

The test system of the next series is MONO-MAC-6. The experiment in a line: Cytotoxicity against human MONO-MAC-6 cells assessed as effect on cell viability up to 50 uM after 24 hrs by CellTiter-Glo luminescent cell viability assay. The format is cell-based. Particulars: mono-mac-6, 24 h. The essentials:
as §3

Series [7] has as its target T1, Mitogen-activated protein kinase 8. The series can be described thus: Binding affinity to human full-length JNK1 (M1 to Q384 residues) expressed in HEK293 cells measured after 1 hr by Kinomescan method. Type of series: cell-based. The essentials: (§4)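 Competition binding on a phage-display/cell-expressed kinase platform; each compound incubated with kinase 1 h at room temperature. Unbound kinase was captured on an immobilized affinity ligand and quantified by qPCR. N.A. means no inhibition below 40 µM.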

The target of series [8] is T2, Mitogen-activated protein kinase 9. The series can be described thus: Binding affinity to human full-length JNK2 (M1 to Q382 residues) expressed in HEK293 cells measured after 1 hr by Kinomescan method. The format is cell-based. A digest of the protocol: as §4
Target sequence in this assay (P45984 whole entry, the tested form may be a part): as the sequence (P45984 whole entry, looked up, the tested form may be a part) above
In series [9] the target is T3, Mitogen-activated protein kinase 10. The series can be described thus: Binding affinity to human partial length JNK3 (V28 to Q422 residues) expressed in HEK293 cells measured after 1 hr by Kinomescan method. Type of series: cell-based. A digest of the protocol: as §4
For series [10], the target named is T4, c-Jun N-terminal kinase, JNK. The experiment in a line: Inhibition of JNK in human THP1-Blue cells assessed as reduction in LPS-induced NFkappaB/AP1 activation preincubated for 30 mins followed by LPS-stimulation and measured after 24 hrs by quanti-blue staining based alkaline phosphatase reporter gene assay. The format is cell-based.
For series [11] the target is unchanged. The experiment in a line: Inhibition of JNK in human MONO-MAC-6 cells assessed as reduction in LPS-induced IL6 production preincubated for 30 mins followed by LPS-stimulation and measured after 24 hrs by ELISA. Type of series: cell-based. A digest of the protocol: as §2
Series [12] concerns Transcription factor AP-1 (Homo sapiens). The series can be described thus: Inhibition of LPS-induced c-Jun phosphorylation at ser73 residues in human MONO-MAC-6 cells at 6.25 to 50 uM preincubated for 30 mins followed by LPS-stimulation and measured after 30 mins by Western blot analysis.
For series [13], the target named is T5, High affinity nerve growth factor receptor (Homo sapiens, UniProt P04629). The series can be described thus: Binding affinity to human partial length TRKA (G475 to G790 residues) expressed in HEK293 cells measured after 1 hr by Kinomescan method. Type of series: cell-based.
Target sequence in this assay (P04629 whole entry, the tested form may be a part): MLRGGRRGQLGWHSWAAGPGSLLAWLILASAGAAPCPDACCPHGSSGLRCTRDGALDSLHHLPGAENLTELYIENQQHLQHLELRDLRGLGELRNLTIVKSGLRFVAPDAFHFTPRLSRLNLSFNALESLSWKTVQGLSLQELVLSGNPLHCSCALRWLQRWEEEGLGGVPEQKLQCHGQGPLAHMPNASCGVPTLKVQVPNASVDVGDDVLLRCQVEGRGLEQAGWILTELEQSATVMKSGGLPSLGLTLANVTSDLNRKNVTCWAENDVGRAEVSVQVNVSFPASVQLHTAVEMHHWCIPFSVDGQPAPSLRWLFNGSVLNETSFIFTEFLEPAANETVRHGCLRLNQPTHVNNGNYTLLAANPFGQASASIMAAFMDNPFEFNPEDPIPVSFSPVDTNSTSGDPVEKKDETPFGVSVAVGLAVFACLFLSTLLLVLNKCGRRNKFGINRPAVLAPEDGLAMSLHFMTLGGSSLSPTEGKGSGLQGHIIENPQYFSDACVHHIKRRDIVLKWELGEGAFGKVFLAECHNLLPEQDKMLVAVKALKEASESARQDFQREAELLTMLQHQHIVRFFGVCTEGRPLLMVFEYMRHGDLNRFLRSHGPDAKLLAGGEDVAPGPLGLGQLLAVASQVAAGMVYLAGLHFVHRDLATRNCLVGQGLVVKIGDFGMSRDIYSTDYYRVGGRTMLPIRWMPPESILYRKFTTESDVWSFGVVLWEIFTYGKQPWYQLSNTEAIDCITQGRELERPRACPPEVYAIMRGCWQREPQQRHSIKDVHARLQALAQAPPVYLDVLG
Series [14] has as its target BDNF/NT-3 growth factors receptor (Homo sapiens, UniProt Q16620). The experiment in a line: Binding affinity to human partial length TRKB (Q547 to G838 residues) expressed in HEK293 cells measured after 1 hr by Kinomescan method. Type of series: cell-based.
Series [15] is described as follows: Lipophilicity, log P of the compound. The format is physicochemical. Particulars: octanol/water.
Series [16] addresses Casein kinase I isoform delta (Homo sapiens) (UniProt P48730). The series can be described thus: Inhibition of ligand binding to human full-length CK1delta (M1 to K409 residues) expressed in bacterial expression system at 10 uM measured after 1 hr by Kinomescan method relative to control. The essentials: (§5)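 Binding ran 1 h at room temperature. Kinase not bound to compound was captured by an immobilized affinity ligand and measured by qPCR, in duplicate.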

Series [17] has as its target T5, High affinity nerve growth factor receptor. The series can be described thus: Inhibition of ligand binding to human partial length TRKA (G475 to G790 residues) expressed in HEK293 cells at 10 uM measured after 1 hr by Kinomescan method relative to control. The format is cell-based. A digest of the protocol: as §5
Target sequence in this assay (P04629 33-796 limits assumed): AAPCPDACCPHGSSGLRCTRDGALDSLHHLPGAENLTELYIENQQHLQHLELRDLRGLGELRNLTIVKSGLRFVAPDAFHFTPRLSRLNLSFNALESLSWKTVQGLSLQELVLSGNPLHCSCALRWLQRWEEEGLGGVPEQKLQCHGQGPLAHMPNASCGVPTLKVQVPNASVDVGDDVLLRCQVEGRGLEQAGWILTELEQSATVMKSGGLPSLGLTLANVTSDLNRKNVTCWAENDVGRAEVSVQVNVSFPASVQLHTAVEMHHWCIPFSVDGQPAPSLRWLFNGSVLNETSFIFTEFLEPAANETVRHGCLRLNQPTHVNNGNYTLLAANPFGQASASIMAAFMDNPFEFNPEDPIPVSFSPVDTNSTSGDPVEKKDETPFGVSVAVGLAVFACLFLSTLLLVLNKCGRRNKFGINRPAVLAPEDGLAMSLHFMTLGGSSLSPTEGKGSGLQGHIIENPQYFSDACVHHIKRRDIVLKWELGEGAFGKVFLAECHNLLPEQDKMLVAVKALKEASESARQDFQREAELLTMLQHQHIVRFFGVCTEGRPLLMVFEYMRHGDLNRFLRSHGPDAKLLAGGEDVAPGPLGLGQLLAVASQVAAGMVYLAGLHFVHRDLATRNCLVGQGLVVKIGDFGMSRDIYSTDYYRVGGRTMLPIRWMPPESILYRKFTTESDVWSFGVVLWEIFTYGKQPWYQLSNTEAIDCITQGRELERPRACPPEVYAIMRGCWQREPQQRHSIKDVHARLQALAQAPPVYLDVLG
Series [18] concerns the target T1, Mitogen-activated protein kinase 8. The series can be described thus: Inhibition of ligand binding to human full-length JNK1 (M1 to Q384 residues) expressed in HEK293 cells at 10 uM measured after 1 hr by Kinomescan method relative to control. The format is cell-based. The essentials:
as §5

In series [19] the target is T2, Mitogen-activated protein kinase 9. The experiment in a line: Inhibition of ligand binding to human full-length JNK2 (M1 to Q382 residues) expressed in HEK293 cells at 10 uM measured after 1 hr by Kinomescan method relative to control. The format is cell-based. A digest of the protocol: as §5
Target sequence in this assay (P45984 whole entry, looked up, the tested form may be a part): as the sequence (P45984 whole entry, looked up, the tested form may be a part) above
Series [20] deals with T3, Mitogen-activated protein kinase 10. The experiment in a line: Inhibition of ligand binding to human partial length JNK3 (V28 to Q422 residues) expressed in HEK293 cells at 10 uM measured after 1 hr by Kinomescan method relative to control. Type of series: cell-based. The essentials: as §5

Calls of active or inactive are those of the source. No cut-off for these calls is given here.

T1 sequence (P45983 whole entry, the tested form may be a part): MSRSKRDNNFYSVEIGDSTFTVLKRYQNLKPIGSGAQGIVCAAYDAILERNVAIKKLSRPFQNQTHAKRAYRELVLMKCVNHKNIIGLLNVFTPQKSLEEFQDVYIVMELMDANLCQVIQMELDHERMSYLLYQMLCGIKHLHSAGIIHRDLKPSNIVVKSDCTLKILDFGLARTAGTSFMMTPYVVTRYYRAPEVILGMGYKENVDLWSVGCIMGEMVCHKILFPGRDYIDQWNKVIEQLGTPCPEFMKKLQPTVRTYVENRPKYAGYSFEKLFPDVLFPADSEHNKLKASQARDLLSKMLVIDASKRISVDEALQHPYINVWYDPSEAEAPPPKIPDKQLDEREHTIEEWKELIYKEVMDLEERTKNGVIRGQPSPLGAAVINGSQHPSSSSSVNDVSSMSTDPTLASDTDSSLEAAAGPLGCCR
T3 sequence (P53779 whole entry, the tested form may be a part): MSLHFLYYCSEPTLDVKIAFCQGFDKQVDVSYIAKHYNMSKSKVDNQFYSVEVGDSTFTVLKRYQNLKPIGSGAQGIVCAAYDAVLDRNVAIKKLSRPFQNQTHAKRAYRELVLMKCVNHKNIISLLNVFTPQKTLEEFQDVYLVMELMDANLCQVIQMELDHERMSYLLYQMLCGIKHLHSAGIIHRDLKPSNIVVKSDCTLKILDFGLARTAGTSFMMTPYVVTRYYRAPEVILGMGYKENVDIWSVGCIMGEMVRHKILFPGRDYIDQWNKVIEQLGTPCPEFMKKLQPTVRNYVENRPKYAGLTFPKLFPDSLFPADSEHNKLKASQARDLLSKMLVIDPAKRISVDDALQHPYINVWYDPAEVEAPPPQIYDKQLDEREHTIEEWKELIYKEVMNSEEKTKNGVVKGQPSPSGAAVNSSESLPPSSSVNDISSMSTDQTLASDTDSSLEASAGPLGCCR
Sequence of BDNF/NT-3 growth factors receptor (Q16620 whole entry, the tested form may be a part): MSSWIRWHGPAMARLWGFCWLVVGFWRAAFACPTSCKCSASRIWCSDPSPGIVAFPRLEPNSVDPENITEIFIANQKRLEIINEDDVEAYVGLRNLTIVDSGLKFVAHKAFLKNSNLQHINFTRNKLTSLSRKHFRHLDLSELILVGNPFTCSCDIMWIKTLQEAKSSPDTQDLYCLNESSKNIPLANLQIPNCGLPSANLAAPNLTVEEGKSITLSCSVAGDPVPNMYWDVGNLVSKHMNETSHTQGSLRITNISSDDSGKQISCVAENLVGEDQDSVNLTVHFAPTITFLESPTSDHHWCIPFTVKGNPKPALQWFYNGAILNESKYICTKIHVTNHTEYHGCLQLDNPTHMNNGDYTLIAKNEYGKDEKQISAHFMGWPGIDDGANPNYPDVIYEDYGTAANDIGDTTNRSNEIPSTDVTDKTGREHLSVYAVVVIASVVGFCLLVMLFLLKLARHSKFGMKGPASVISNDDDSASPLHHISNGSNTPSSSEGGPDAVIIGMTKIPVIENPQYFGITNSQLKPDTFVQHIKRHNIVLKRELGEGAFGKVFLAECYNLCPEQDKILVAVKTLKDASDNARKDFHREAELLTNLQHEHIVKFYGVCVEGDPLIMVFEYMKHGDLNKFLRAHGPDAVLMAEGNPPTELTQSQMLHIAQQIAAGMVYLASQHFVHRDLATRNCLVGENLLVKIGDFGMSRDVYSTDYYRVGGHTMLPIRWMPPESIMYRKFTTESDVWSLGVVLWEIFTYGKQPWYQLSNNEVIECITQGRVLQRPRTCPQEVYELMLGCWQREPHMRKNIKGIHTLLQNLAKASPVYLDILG
Sequence of Casein kinase I isoform delta (Homo sapiens) (P48730 whole entry, looked up, the tested form may be a part, canonical isoform): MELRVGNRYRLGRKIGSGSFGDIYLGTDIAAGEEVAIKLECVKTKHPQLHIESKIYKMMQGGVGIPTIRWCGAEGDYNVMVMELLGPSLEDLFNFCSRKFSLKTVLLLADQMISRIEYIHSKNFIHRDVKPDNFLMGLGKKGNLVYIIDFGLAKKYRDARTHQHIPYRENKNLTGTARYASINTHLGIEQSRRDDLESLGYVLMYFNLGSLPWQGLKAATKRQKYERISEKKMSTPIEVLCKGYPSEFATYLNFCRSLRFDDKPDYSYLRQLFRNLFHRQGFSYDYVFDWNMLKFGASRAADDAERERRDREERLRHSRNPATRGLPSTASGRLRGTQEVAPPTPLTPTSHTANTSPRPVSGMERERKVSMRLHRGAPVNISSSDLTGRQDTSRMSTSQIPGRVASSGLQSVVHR

Regarding `[Na+].[O-]/N=C1/c2ccccc2-c2nc3c(Cl)cc(Cl)cc3nc21`, the outcome in series [1], in [2] and in [3] was inactive. Besides, the inhibition result in [4] and in [5] was “inactive” throughout. Besides, the Activity entry (in [6]; in the series with MONO-MAC-6) was “Non-Toxic” throughout.
For the compound `CCOC(=O)CO/N=C1\c2ccccc2-c2nc3ccccc3nc21`, the dissociation constant (Kd) in [7] amounted to 22 nM; in series [8], 735 nM; in series [9], 76 nM. In addition, the IC50 in series [10] came out at 2500 nM; in series [11], 3300 nM. In addition, the inhibition entry in series [10] and in series [11] was “Dose-dependent effect” throughout. In addition, the Activity result (in [6]; in the series on MONO-MAC-6) was “Non-Toxic” throughout. Moreover, in series [12], the inhibition result was “Active”.
On to `O=C1c2ccccc2-n2c1nc1ccccc1c2=O` [TRYPTANTHRIN], for which the Kd in series [7] was found to be 23000 nM; in [13], 9200 nM; in series [14], 7200 nM. For the same compound, the outcome in series [2] and in series [3] was inactive.
Turning to `O/N=C1\c2ccccc2-c2nc3ccccc3nc21`, the logP in series [15] is 4.04.
For `CCO/N=C1\c2ccccc2-c2nc3ccccc3nc21`, the result in [1], in [2] and in [3] was inactive. In addition, the inhibition result in series [4] and in [5] was “inactive” throughout. Besides, the Activity result (in [6]; in the series with MONO-MAC-6) was “Non-Toxic” each time.
Turning to `[Na+].[O-]/N=C1/c2ccccc2-c2nc3ccc(C(F)(F)F)cc3nc21`, the result in series [1], in series [2] and in [3] was inactive. Also, the inhibition result in [4] and in [5] was “inactive” in each case. In addition, the Activity result (in series [6]; in the series with MONO-MAC-6) was “Non-Toxic” in each case.
On to `c1ccc(CO/N=C2\c3ccccc3-c3nc4ccccc4nc32)cc1`, for which the outcome in series [1], in series [2] and in [3] was inactive. Also, the inhibition entry in [4] and in series [5] was “inactive” each time. Further, the Activity entry (in series [6]; in the series on MONO-MAC-6) was “Non-Toxic” each time.
For the compound `O=c1c2ccccc2nc2n1-c1ccccc1/C2=N\O`, the inhibition in series [16] was above 90%; in series [17] it was above 90%; in series [18], above 90%; in series [19], above 90%; in series [20], above 90%; in [10] it was “Dose-dependent effect”. For the same compound, in series [11], the inhibition entry was “Dose-dependent effect”. The equilibrium dissociation constant (Kd) in [13] came out at 1100 nM. The same compound registered a logP in series [15] of 2.92.
For the compound `CC(C)CO/N=C1\c2ccccc2-c2nc3ccccc3nc21`, the outcome in series [1], in series [2] and in [3] was inactive. In addition, the inhibition entry in series [4] and in [5] was “inactive” throughout. Also, the Activity result (in series [6]; in the series on MONO-MAC-6) was “Non-Toxic” each time.
Consider `C=CCO/N=C1\c2ccccc2-c2nc3ccccc3nc21`, for which the outcome in series [1], in series [2] and in series [3] was inactive. Also, the inhibition result in series [4] and in series [5] was “inactive” in each case. Further, the Activity entry (in series [6]; in the series on MONO-MAC-6) was “Non-Toxic” throughout.
